Measurements gathered from unrelated publications.
Compare with care: the assays were run in different laboratories.
Target: Casein kinase I isoform gamma-3 (CSNK1G3, Homo sapiens, UniProt Q9Y6M4)

`CNC(=O)c1cc(Oc2ccc(NC(=O)Nc3ccc(Cl)c(C(F)(F)F)c3)cc2)ccn1` has an inhibition of -4% (enzyme activity; inhibitor; 0.3 µM).
`O=C(Nc1cnn(-c2csc(C(=O)NC3COC3)c2)c1)Nc1c(F)cccc1Cl` gave a remaining activity of 92.6% (enzyme activity; inhibitor; 5 µM).
For `Cc1ccc(C(=O)Nc2ccc(CN3CCN(C)CC3)c(C(F)(F)F)c2)cc1C#Cc1cnc2cccnn12`, the remaining activity was 97% (enzyme activity; inhibitor; 23.5 nM).
With `Cn1c2c(Cl)c(Cl)ccc2c2cc[nH]c(=O)c21` the ΔTm was -0.2 °C (thermal stability; DSF; 10 µM).
With `CO[C@@H](C)c1c(Nc2ccc([C@@H](N(C)C(=O)C3CCS(=O)(=O)CC3)C(F)(F)F)cc2)cnc2cc(Cl)nn12` the remaining binding was 71% (cell-free assay; competition with immobilised ligand; 1 µM).
With `CN(c1nccc(-c2cnn3ncccc23)n1)C1CC1` the remaining binding was 100% (binding; 1 µM).
`COc1cc2ncnc(Nc3ccc(Oc4ccccc4)c(C)c3C)c2cc1OC` gave an inhibition of 3% (enzyme activity; inhibitor; 1 µM).
With `NS(=O)(=O)c1cc(NC(=O)Cc2ccccc2)ccc1Oc1cccc(Cl)c1` the remaining binding was 74% (cell-free assay; competition with immobilised ligand; 1 µM).
`N#CCCc1ccc2c(c1)-c1[nH]c3ccc([N+](=O)[O-])cc3c1CC(=O)N2` has a remaining signal of 89.7% (cell-free assay; 0.5 µM).
The remaining activity of `CC(C)(C)c1nc2c(s1)c1nc(N)ncc1c1ccc(NS(=O)(=O)c3c(F)cccc3F)c(F)c12` is reported as 86% (enzyme activity; inhibitor; radiometric; 1 µM).
The remaining binding of `O=C(O)c1cc(-c2ccc(C3CCNCC3)cc2)c2ccc(-c3ccc(C(F)(F)F)cc3)cc2c1` is reported as 100% (cell-free assay; competition with immobilised ligand; 1 µM).
`Cc1cc(NC(=O)c2cccc3cc(-c4cccc5[nH]nc(N)c45)ccc23)ccc1F` has an activity vs control of 107% (enzyme activity; inhibitor; 0.1 µM).
`CCC1(CC)NC(=O)c2c(c3ccc(Cl)c(Cl)c3n2C)C1C#N` (centres unmarked) gave a ΔTm of 0 °C (thermal stability; DSF; 10 µM).
`O=S(=O)(NC1CCC(c2cc(F)ccc2F)(S(=O)(=O)c2ccc(Cl)cc2)CC1)C(F)(F)F` (centres unmarked) gave a remaining binding of 83% (cell-free assay; competition with immobilised ligand; 1 µM).
With `Cn1c2c(c3ccc(Cl)c(Cl)c31)C(C#N)C1(CCN(C(=O)OC(C)(C)C)CC1)NC2=O` (racemic) the ΔTm was -0.1 °C (thermal stability; DSF; 10 µM).
`CS(=O)(=O)CCNCc1ccc(-c2ccc3ncnc(Nc4ccc(OCc5cccc(F)c5)c(Cl)c4)c3c2)o1` has a remaining signal of 104% (cell-free assay; 0.5 µM).
`Cn1c2c(Cl)c(Cl)ccc2c2cc(N)[nH]c(=O)c21` has a ΔTm of 0.1 °C (thermal stability; DSF; 10 µM).
`CCCOc1ccc([C@@H]2[C@@H](C(=O)O)[C@H](c3ccc4c(c3)OCO4)CN2CC(=O)Nc2c(CC)cccc2CC)cc1` gave a remaining binding of 100% (cell-free assay; competition with immobilised ligand; 1 µM).
`CCN1CCC2(CC1)NC(=O)c1c(c3ccc(Cl)c(Cl)c3n1C)C2C#N` (racemic) gave a ΔTm of 0.8 °C (thermal stability; DSF; 10 µM).
With `O=C(NC[C@@H]1[C@H]2CN(C(=O)OCc3cc(C(F)(F)F)cc(C(F)(F)F)c3)C[C@@H]12)c1ccc2[nH]nnc2c1` the remaining binding was 89% (cell-free assay; competition with immobilised ligand; 1 µM).
With `N#CC1c2c([nH]c3c(Cl)c(Cl)ccc23)C(=O)NC12CCCCC2` (racemic) the ΔTm was 0.2 °C (thermal stability; DSF; 10 µM).
The remaining binding of `CS(=O)(=O)c1cc(C2(NC(=O)c3cncc4c3cnn4-c3ccc(F)cc3)CC2)ccn1` is reported as 100% (cell-free assay; competition with immobilised ligand; 1 µM).
`CCCS(=O)(=O)Nc1ccc(F)c(C(=O)c2c[nH]c3ncc(-c4ccc(Cl)cc4)cc23)c1F` gave an inhibition of under 10% (enzyme activity; inhibitor; 1 µM).
With `COc1cc(Cl)c(C(=O)N[C@@H](CN[C@H]2CC[C@@H](N)CC2)Cc2ccc(C#N)cc2)cc1-c1ccc(CN[C@H](C)c2ccc(C)cc2)o1` the remaining activity was 96% (enzyme activity; inhibitor; 1 µM).
The remaining signal of `O=C1Nc2ccc(Cl)cc2C1=Cc1cc(Cl)c(O)c(Cl)c1` is reported as 93% (cell-free assay; 0.5 µM).
`COc1ccc2c(O[C@@H]3C[C@H]4C(=O)N[C@]5(C(=O)O)CC5/C=C\CCCCC[C@H](NC(=O)OC5CCCC5)C(=O)N4C3)cc(-c3csc(NC(=O)C(C)C)n3)nc2c1C` (some centres unmarked) has a remaining binding of 100% (cell-free assay; competition with immobilised ligand; 1 µM).
`COc1cc2c(N3CCN(C(=O)Nc4ccc(OC(C)C)cc4)CC3)ncnc2cc1OCCCN1CCCCC1` has a remaining signal of 95% (cell-free assay; 0.5 µM).
`Cc1ccc(Nc2nccc(N(C)c3ccc4c(C)n(C)nc4c3)n2)cc1S(N)(=O)=O` has an inhibition of -8% (enzyme activity; inhibitor; 0.3 µM).
With `CN1CC(Oc2cnc(C#N)cc2-c2ccn3nc(NC(=O)C4CC4)cc3c2)C1` the inhibition was 21% (enzyme activity; inhibitor; 1 µM).
